Starred links: 1 amine or outer side, 2 acyl side, 3 side chain; linkers in the order of their positions; H or OH if unused. Positions of bridges follow the written chain, without caps; N, C: chain ends. Non-standard residues stand in square brackets, D forms with d. Primed or numbered codes have the meaning given here. *: point of attachment. PEG2′ = PEG2 (Ebes) spacer between FITC and the peptide N-terminus, O=C(CCC(=O)[*:2])NCCOCCOCCN[*:1]; FITC = O=C1OC2(c3ccc(O)cc3Oc3cc(O)ccc32)c2ccc(NC(=S)*)cc21; Phe(3,5-F2) = N[C@@H](Cc1cc(F)cc(F)c1)C(=O)O; Hyp = O=C(O)[C@@H]1C[C@@H](O)CN1
Assays:
[1] = on-bead flow cytometry binding to healthy plasma exosomes; set-up: species or system human; settings: exosomes isolated by ultracentrifugation
Summary of the method: (§1)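 Exosomes were isolated by ultracentrifugation: Jurkat EV-depleted culture supernatant, or whole plasma from three healthy donors. Spins were 300 × g, 2,000 × g and 10,000 × g, then twice 100,000 × g for 2 hr at 4°C. Exosomes (10 μg protein) were labeled overnight with FITC-PEG peptide or scrambled analogue (1 μL of 5 mM). Free peptide was removed by 3000 Da spin column. Samples were adsorbed to 3.9 μm aldehyde/sulfate latex beads for flow cytometry. Triplicates, ≥10,000 beads each.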

Jurkat tumor cells = experiment: flow cytometry binding to Jurkat cells; format: cell-based, human; settings: α4β1-expressing; data not shown
Summary of the method: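 Jurkat cells were grown in RPMI 1640 with 10% FBS and penicillin/streptomycin (37°C, 5% CO2). Cells were incubated 30 min in 3% FBS/PBS with FITC-PEG-labeled peptide or scrambled analogue at 1 μM; anti-α3-FITC was used at 1 μg per million cells. Cells were washed thrice and resuspended in 3% FBS with 1% sodium azide. Three replicates, ≥10,000 gated cells each.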

[2] = on-bead flow cytometry binding to Jurkat exosomes; set-up: species or system human; settings: α4β1-expressing, data not shown
Summary of the method: as §1

Row | Substance | binding to healthy human plasma exosomes [1] | binding to Jurkat cells (Jurkat tumor cells) | binding to Jurkat exosomes [2]
1 | [cGd-Hyp-Phe(3,5-diF)-G-NcR] (disulfide) [scr-LXY30] | limited binding |  | 
2 | scr-LXY30-Fl: scr-LXY30 labeled with fluorescein isothiocyanate dye via PEG2 spacer at the peptide N-terminus ({FITC-PEG2′}-[dC]G[dD][Hyp][Phe(3,5-F2)]GN[dC]R-NH2; disulfide 1-8) | did not exhibit significant binding | minimal extent | minimal extent

Reference: article PMC6001286 (Advanced biosystems, 2017)
